Experimental data: ChEMBL document CHEMBL1156237, “Antiviral activity of benzimidazole derivatives. II. Antiviral activity of 2-phenylbenzimidazole derivatives” (Bioorg Med Chem, 2010)
Activity calls are given as the source filed them.

What was measured:
[1] = Cytotoxicity against MDBK cells after 48 to 96 hrs by MTT assay; format: cell-based, Bos taurus; conditions: cattle, MDBK cells
How it was run: (§1)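 Cell seeding: MDBK at 6 × 10^5 cells/mL in MEM-E with 10% horse serum and 1 mM Na pyruvate; BHK at 1 × 10^6 cells/mL in MEM-E with 10% FBS. Serial compound dilutions, 37 °C, 5% CO2. Viability of mock-infected cells by MTT after 48–96 h; CC50 is the concentration reducing viability by 50%.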

Hepatitis C virus [2] = assay: Antiviral activity against HCV Con1 expressed in human HuH7 cells assessed as NS4A expression after 72 hrs by ELISA-based replicon assay; format: functional, organism-based, Hepacivirus hominis; conditions: isolate Con1, Huh-7, 72 h
How it was run: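 GS4.1 cells (Huh-7 carrying HCV Con1 subgenomic replicon) at 7.5 × 10^3/well. Ten twofold compound dilutions (top 75 µM), 0.5% DMSO, 72 h at 37 °C; replicon-free Huh-7 as negative control. NS4A measured by ELISA with anti-NS4A mAb A-236, peroxidase secondary and o-phenylenediamine, absorbance 492 nm. EC50 by four-parameter sigmoidal fit.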

[3] = Cytotoxicity against BHK cells after 48 to 96 hrs by MTT assay; format: cell-based, Mesocricetus auratus; conditions: hamster; how it was run: as §1
Yellow fever virus = assay: Antiviral activity against Yellow fever virus 17D infected in BHK cells assessed as protection from virus-induced cytopathogenicity after 3 to 4 days by MTT method; format: functional, organism-based
Hepatitis C virus [4] = assay: Inhibition of HCV 1b NS5B Cdelta21 RNA dependent RNA polymerase expressed in Escherichia coli after 30 mins by fluorescence assay; format: functional, Hepatitis C virus subtype 1b; conditions: 0.5 h
How it was run: (§2)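 N-His-tagged NS5B from E. coli Rosetta2(DE3)pLysS (BVDV C-terminal Δ24; HCV1b Δ21), Ni-NTA purified, 500–600 ng per 20 µL reaction. Template 10 µg/mL poly(rC), primer 0.1 µg/mL oligo(rG)12, substrate 80 µM GTP; 20 mM Tris pH 7.0, 0.5 mM MnCl2 or 5 mM MgCl2, 5% DMSO. Enzyme pre-incubated with drug 30 min at room temperature.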

[5] = Selectivity index, ratio of CC50 for human MT4 cells to EC50 for Bovine viral diarrhea virus NADL; format: toxicity, cell-based; conditions: read-out: Ratio CC50/EC50
[6] = Selectivity index, ratio of CC50 for MDBK cells to EC50 for Bovine viral diarrhea virus NADL; format: toxicity, cell-based; conditions: cattle, read-out: Ratio CC50/EC50
[7] = Cytotoxicity against african green monkey Vero cells; format: cell-based; conditions: chlorocebus sabaeus
How it was run: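 Vero 76 monolayers exposed to serial compound dilutions, run in parallel on the same 24-well plates as the plaque-reduction assays. CC50 is the concentration reducing viability of mock-infected cells by 50%.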

Human alphaherpesvirus 1 = assay: Antiviral activity against HSV1 KOS infected in african green monkey Vero cells after 3 days by plaque reduction assay; format: functional, organism-based; conditions: Human alphaherpesvirus 1, KOS, 72 h
How it was run: (§3)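 Plaque reduction assay. Vero 76 cells at 2 × 10^5/well, grown overnight to confluence in D-MEM with 10% FBS. Infected 2 h with 50–100 PFU/well, unadsorbed virus removed. Overlay of D-MEM with 1% inactivated FBS and 0.75% methylcellulose, with or without serial compound dilutions. Incubated at 37 °C for 3 days (HSV-1 KOS, CVB-2 Ohio-1) or 5 days (RSV A2). Fixed and stained with crystal violet in 50% ethanol; plaques counted; EC50 by linear regression.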

[8] = Cytotoxicity against human MT4 cells after 96 hrs by MTT assay; format: cell-based; conditions: MT4 cells
How it was run: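 Exponentially growing MT-4 cells at 1 × 10^5 cells/mL in RPMI-1640 with 10% FCS, exposed to serial compound dilutions at 37 °C, 5% CO2. Viability by MTT after 96 h; CC50 is the concentration reducing viability of mock-infected cells by 50%.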

Poliovirus 1 = assay: Antiviral activity against Polio virus type1 Sabin strain Chat infected in african green monkey Vero cells after 2 days by plaque reduction assay; format: functional, organism-based, Human poliovirus 1 strain Sabin; conditions: Enterovirus C, 48 h
Coxsackievirus B2 = assay: Antiviral activity against Human coxsackievirus B2 Ohio-1 infected in african green monkey Vero cells after 3 days by plaque reduction assay; format: functional, organism-based, Coxsackievirus B2 (strain Ohio-1); conditions: Enterovirus B, Vero, 72 h; how it was run: as §3
[9] = Inhibition of Bovine viral diarrhea virus NADL NS5B Cdelta24 RNA dependent RNA polymerase expressed in Escherichia coli after 30 mins by fluorescence assay; design: species or system Bovine viral diarrhea virus 1-NADL; how it was run: as §2
[10] = Cytotoxicity against human HuH7 cells after 72 hrs; format: cell-based, Huh-7
How it was run: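 GS4.1 replicon cells treated as in the replicon assay (twofold dilutions up to 75 µM, 72 h). Viability by CellTiter 96 AQueous One Solution; CC50 from % cytotoxicity versus concentration.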

[11] = tested on: Human immunodeficiency virus 1; assay: Antiviral activity against HIV1 3B infected in human MT4 cells assessed as protection from virus-induced cytopathogenicity after 4 days by MTT method; format: functional, organism-based
How it was run: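 MT-4 cells, 1 × 10^4/well in RPMI with or without serial compound dilutions, infected with HIV-1 IIIB, 100 CCID50 (m.o.i. 0.01). Protection from virus-induced cytopathogenicity read by MTT.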

[12] = tested on: Bovine viral diarrhea virus 1; assay: Antiviral activity against Bovine viral diarrhea virus NADL infected in MDBK cells assessed as protection from virus-induced cytopathogenicity after 3 to 4 days by MTT method; format: functional, organism-based, Bovine viral diarrhea virus 1-NADL; conditions: Bovine viral diarrhea virus isolates and strains, MDBK
How it was run: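 Cytopathogenicity protection assay. MDBK cells at 3 × 10^4/well, grown overnight to confluence. Infected with BVDV NADL at m.o.i. 0.01 in MEM-E with 0.5% inactivated FBS, 1 mM Na pyruvate and 1% kanamycin. Serial compound dilutions added after 1 h. After 3–4 days at 37 °C, viability read by MTT; EC50 is the concentration giving 50% protection.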

[13] = tested on: Vesicular stomatitis virus; assay: Antiviral activity against VSV Indiana lab infected in african green monkey Vero cells after 2 days by plaque reduction assay; format: functional, organism-based
[14] = Selectivity index, ratio of CC50 for african green monkey Vero cells to EC50 for Human coxsackievirus B2 Ohio-1; format: toxicity, cell-based; conditions: read-out: Ratio CC50/EC50
[15] = Selectivity index, ratio of CC50 for human MT4 cells to EC50 for Human coxsackievirus B2 Ohio-1; format: toxicity, cell-based; conditions: read-out: Ratio CC50/EC50
[16] = tested on: Respiratory syncytial virus; assay: Antiviral activity against RSV A2 infected in african green monkey Vero cells after 5 days by plaque reduction assay; format: functional, organism-based; conditions: for EC50: human respiratory syncytial virus, A2, Vero, 120 h; how it was run: as §3
Vaccinia virus = assay: Antiviral activity against Vaccinia virus Elstree-Lister infected in african green monkey Vero cells after 3 days by plaque reduction assay; format: functional, organism-based; conditions: Orthopoxvirus vaccinia; for EC50: 72 h
[17] = tested on: Bovine viral diarrhea virus 1; assay: Antiviral activity against Bovine viral diarrhea virus NADL infected in MDBK cells assessed as inhibition of post viral entry pre-budding stage of replication administered at 13 hrs post infection measured after 24 to 36 hrs by plaque reduction assay; format: functional, organism-based; conditions: Bovine viral diarrhea virus 1-NADL
How it was run: (§4)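 MDBK monolayers inoculated at room temperature with BVDV NADL, 300 PFU (m.o.i. 0.01 PFU/cell), 60 min adsorption, washed, kept in MEM-E + 1 mM Na pyruvate + 0.5% inactivated FBS at 37 °C. Medium containing 10× compound added for one window (−1–0, 0–2, 2–4 … 12–14 h), then washed out and fresh medium given. CPE scored at 24–36 h; viral titre by plaque assay.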

[18] = tested on: Bovine viral diarrhea virus 1; assay: Antiviral activity against Bovine viral diarrhea virus NADL infected in MDBK cells assessed as inhibition of viral replication administered up to 4 hrs post infection measured after 24 to 36 hrs by plaque reduction assay; format: functional, organism-based; conditions: Bovine viral diarrhea virus 1-NADL; how it was run: as §4
[19] = tested on: Bovine viral diarrhea virus 1; assay: Antiviral activity against Bovine viral diarrhea virus NADL infected in MDBK cells assessed as protection from virus-induced cytopathogenicity administered up to 6 hrs post infection measured after 24 to 36 hrs by plaque reduction assay; format: functional, organism-based; conditions: Bovine viral diarrhea virus 1-NADL; how it was run: as §4
[20] = tested on: Mammalian orthoreovirus 1; assay: Antiviral activity against Reovirus 1 3651 infected in BHK21 cells assessed as protection from virus-induced cytopathogenicity after 3 to 4 days by MTT method; format: functional, organism-based; conditions: BHK-21

| SMILES | CC50 [1] [µM] | CC50 [3] [µM] | EC50 (Yellow fever virus) [µM] | selectivity ratio [5] | selectivity ratio [6] | CC50 [7] [µM] | EC50 (Human alphaherpesvirus 1) [µM] | CC50 at 96 h [8] [µM] | EC50 (Poliovirus 1) [µM] | EC50 (Coxsackievirus B2) [µM] | Activity [11] | EC50 [12] [µM] | Activity [13] | selectivity ratio [14] | selectivity ratio [15] | other results |
| --- | --- | --- | --- | --- | --- | --- | --- | --- | --- | --- | --- | --- | --- | --- | --- | --- |
| CC(=O)Nc1ccc(-c2nc3cc(Cl)c(Cl)cc3[nH]2)cc1 | 58 | > 100 | > 100 | > 100 | 58 | > 100 | > 100 | > 100 | > 100 | > 100 | inactive | 1 | inactive | – | – | EC50 (Hepatitis C virus [2]): 32 µM; IC50 (Hepatitis C virus [4]): 5 µM; IC50 [9]: 3 µM; CC50 at 72 h [10]: > 75 µM |
| CC(=O)Nc1ccc(-c2nc3cc(C(F)(F)F)ccc3[nH]2)cc1 | 50 | 53 | > 53 | 15 | 39 | 50 | 7 | 19 | 16 | 3 | inactive | 1.3 | inactive | 17 | 6.3 | – |
| COc1cc(OC)cc(-c2nc3cc(C(F)(F)F)ccc3[nH]2)c1 | > 100 | > 100 | > 100 | – | – | > 100 | > 100 | 19 | > 100 | 3 | inactive | > 100 | inactive | > 33 | 6.3 | EC50 [16]: 10 µM; EC50 (Vaccinia virus): > 100 µM |
| CC(=O)Nc1ccc(-c2nc3cc([N+](=O)[O-])ccc3[nH]2)cc1 | > 100 | > 100 | > 100 | > 125 | > 125 | > 100 | > 100 | > 100 | > 100 | > 100 | inactive | 0.8 | inactive | – | – | Activity [17]: Active; EC50 (Hepatitis C virus [2]): 38 µM; IC50 (Hepatitis C virus [4]): 30 µM; Activity [18]: Active; Activity [19]: Active; IC50 [9]: 12 µM; CC50 at 72 h [10]: > 90 µM |
| O=C(CN1CCCC1)Nc1ccc(-c2nc3cc(C(F)(F)F)ccc3[nH]2)cc1 | 15 | 29 | 7 | 6 | 5 | > 100 | > 100 | 18 | > 100 | > 100 | inactive | 3 | inactive | – | – | – |
| O=C(CN1CCCC1)Nc1ccc(-c2nc3cc(Cl)c(Cl)cc3[nH]2)cc1 | 16 | 64 | > 64 | – | – | > 100 | > 100 | 8 | 25 | 1.5 | inactive | 2.5 | inactive | > 67 | 5.3 | – |
| CCC(=O)Nc1ccc(-c2nc3cc(C(F)(F)F)ccc3[nH]2)cc1 | > 100 | 100 | > 100 | – | – | > 100 | > 100 | ≥ 100 | > 100 | 4 | inactive | > 100 | inactive | > 25 | ≥ 25 | – |
| CCN(CC)CC(=O)Nc1ccc(-c2nc3cc(C(F)(F)F)ccc3[nH]2)cc1 | 13 | 23 | 7 | 4 | 6.5 | 24 | 24 | 8 | > 24 | > 24 | inactive | 2 | inactive | – | – | – |
| Nc1ccc(-c2nc3cc(Cl)c(Cl)cc3[nH]2)cc1 | 7.5 | 30 | > 30 | 17 | 7.5 | ≥ 100 | 28 | 17 | > 100 | 11 | inactive | 1 | inactive | – | – | EC50 [16]: 10 µM |
| CC(=O)Nc1ccc(-c2nc3cc(C(F)(F)F)ccc3n2C)cc1 | 46 | > 100 | > 100 | – | – | > 100 | 49 | 15 | 14 | 2.5 | inactive | > 46 | inactive | > 40 | 6 | Activity [16]: inactive; Activity [20]: inactive; Activity (Vaccinia virus): inactive |
| Nc1ccc(-c2nc3cc([N+](=O)[O-])ccc3[nH]2)cc1 | 79 | > 100 | > 100 | 67 | 53 | > 100 | > 100 | 100 | > 100 | > 100 | inactive | 1.5 | inactive | – | – | IC50 (Hepatitis C virus [4]): 33 µM; IC50 [9]: 18 µM |
| COc1cccc(-c2nc3cc(C(F)(F)F)ccc3[nH]2)c1 | 28 | 90 | > 90 | – | – | > 100 | 12 | 19 | > 100 | 4 | inactive | > 28 | inactive | > 25 | 4.8 | EC50 [16]: 7 µM; EC50 (Vaccinia virus): > 100 µM |
